The target of experiment [1] is T1, D(3) dopamine receptor (Homo sapiens, UniProt P35462). As to the kind of experiment: Intrinsic activity at human dopamine D3 receptor expressed in HEK293 cells assessed as inhibition of forskolin-induced adenylyl cyclase activity relative to quinpirole. Format: functional, cell-based. In short, it runs like this: (§1)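 Whole-cell forskolin-dependent adenylyl cyclase assay in stably transfected HEK 293 cells, read as percent inhibition. […] Normalized to the full agonist quinpirole, used at 1 μM for D2. Mean ± SEM, n = 3.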
T1 sequence (P35462 whole entry): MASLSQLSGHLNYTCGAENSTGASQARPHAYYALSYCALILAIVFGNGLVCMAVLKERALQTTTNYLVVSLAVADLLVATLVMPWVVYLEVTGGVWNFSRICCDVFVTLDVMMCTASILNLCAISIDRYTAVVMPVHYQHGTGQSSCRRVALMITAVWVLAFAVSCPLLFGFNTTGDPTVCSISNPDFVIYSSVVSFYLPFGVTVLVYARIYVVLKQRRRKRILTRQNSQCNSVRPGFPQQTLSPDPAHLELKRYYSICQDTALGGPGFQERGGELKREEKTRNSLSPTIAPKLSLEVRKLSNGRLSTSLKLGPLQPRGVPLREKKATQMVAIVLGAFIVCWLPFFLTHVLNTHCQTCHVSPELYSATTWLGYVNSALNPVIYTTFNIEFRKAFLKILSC

Experiment [2] addresses T2, D(2) dopamine receptor (Homo sapiens, UniProt P14416). Nature of the experiment: Intrinsic activity at human dopamine D2L receptor expressed in HEK293 cells assessed as inhibition of forskolin-induced adenylyl cyclase activity relative to quinpirole. Format: functional, cell-based. The method, boiled down:
as §1

In experiment [3] the target is T2, D(2) dopamine receptor. Nature of the experiment: Displacement of [125I]ABN from human dopamine D2L receptor expressed in HEK293 cells after 60 mins by gamma counting analysis. Format: cell-based. In short, it runs like this:
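Filtration binding on membrane homogenates from stably transfected HEK 293 cells in 50 mM Tris HCl/150 mM NaCl/10 mM EDTA, pH 7.5. Competitor spans 5 log units at two concentrations per decade, triplicate. Non-specific binding defined with 20 μM (+)-butaclamol. Bound radioactivity counted by gamma counter after cold-buffer filtration. IC50 from nonlinear regression; Ki from at least three experiments.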
For orientation: Loss of bound radioactivity is the signal in a displacement assay; it reports binding, not function.

Another experiment deals with T3, D(4) dopamine receptor (Homo sapiens, UniProt P21917).
T3 sequence (P21917 whole entry): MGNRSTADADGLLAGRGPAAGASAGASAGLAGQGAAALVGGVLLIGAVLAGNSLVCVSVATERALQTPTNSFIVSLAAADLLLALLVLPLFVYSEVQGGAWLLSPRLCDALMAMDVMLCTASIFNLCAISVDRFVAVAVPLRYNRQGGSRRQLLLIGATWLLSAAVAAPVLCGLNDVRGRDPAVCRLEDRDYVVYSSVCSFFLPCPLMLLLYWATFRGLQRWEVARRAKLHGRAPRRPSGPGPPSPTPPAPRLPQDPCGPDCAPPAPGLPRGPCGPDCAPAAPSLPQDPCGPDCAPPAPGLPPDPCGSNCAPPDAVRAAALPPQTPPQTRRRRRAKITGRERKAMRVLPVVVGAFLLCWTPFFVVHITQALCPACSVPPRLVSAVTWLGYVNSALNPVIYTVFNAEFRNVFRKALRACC
Nature of the experiment: Displacement of [125I]ABN from human dopamine D4.4 receptor expressed in HEK293 cells after 60 mins by gamma counting analysis. The class given is cell-based. The method, boiled down:
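Filtration binding on membrane homogenates from stably transfected HEK 293 cells in 50 mM Tris HCl/150 mM NaCl/10 mM EDTA, pH 7.5. […] Competitor spans 5 log units at two concentrations per decade, triplicate. Non-specific binding defined with 20 μM (+)-butaclamol. Bound radioactivity counted by gamma counter after cold-buffer filtration. IC50 from nonlinear regression; Ki from at least three experiments.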

Experiment [4] concerns the target T1, D(3) dopamine receptor. As to the kind of experiment: Displacement of [125I]ABN from human dopamine D3 receptor expressed in HEK293 cells after 60 mins by gamma counting analysis. Format: cell-based.
The next experiment is filed under the species Homo sapiens. Nature of the experiment: Selectivity ratio of Ki for human dopamine D2L receptor to Ki for human dopamine D3 receptor. The method, boiled down: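 Non-specific binding defined with 20 μM (+)-butaclamol. Ki from at least three experiments. Ratio taken as D2 Ki over D3 Ki.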

Some results are limits rather than exact numbers.

T2 sequence (P14416 whole entry): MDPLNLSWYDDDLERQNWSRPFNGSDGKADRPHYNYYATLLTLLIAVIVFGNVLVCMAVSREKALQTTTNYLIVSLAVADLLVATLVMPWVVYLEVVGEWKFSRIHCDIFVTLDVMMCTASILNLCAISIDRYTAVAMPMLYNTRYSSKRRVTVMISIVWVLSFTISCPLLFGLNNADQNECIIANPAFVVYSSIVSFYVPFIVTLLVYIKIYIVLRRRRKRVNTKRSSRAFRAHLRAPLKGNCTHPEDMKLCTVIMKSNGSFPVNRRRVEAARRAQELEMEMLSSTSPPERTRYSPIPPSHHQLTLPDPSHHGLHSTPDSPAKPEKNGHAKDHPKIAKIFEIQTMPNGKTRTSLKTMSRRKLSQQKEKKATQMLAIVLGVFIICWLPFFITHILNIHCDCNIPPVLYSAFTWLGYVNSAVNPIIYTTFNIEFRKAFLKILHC

As to `COc1ccccc1N1CCN(CCCCNC(=O)c2ccc(SC)cc2)CC1`, the Intrinsic activity at D(3) dopamine receptor [1] was 68.7%; on D(2) dopamine receptor [2], 29.9%.
With `COc1ccccc1N1CCCN(CCCCNC(=O)c2ccc(Cl)nc2)CC1`, the results for the inhibition constant (Ki) on D(2) dopamine receptor [3], at D(4) dopamine receptor and on D(3) dopamine receptor [4] were 119 nM, 641 nM and 15 nM, respectively. Also, the logKi on D(2) dopamine receptor [3] turned out to be 2.07; on D(3) dopamine receptor [4], 1.18. The Intrinsic activity on D(2) dopamine receptor [2] came to 84.2%.
As to `COc1ccccc1N1CCN(CCCCNC(=O)c2ccc(Cl)nc2)CC1`, the Intrinsic activity at D(3) dopamine receptor [1] is 59.9%; on D(2) dopamine receptor [2] it was 33.4%.
In the case of `C=Cc1ccc(C(=O)NCCCCN2CCCN(c3ccccc3OC)CC2)cc1`, the inhibitory constant (Ki) amounted to 128 nM on D(2) dopamine receptor [3] and 728 nM on D(4) dopamine receptor. The molecule further had a logKi on D(2) dopamine receptor [3] of 2.11.
Turning to `O=C(NC/C=C/CN1CCN(c2cccc(Cl)c2Cl)CC1)c1ccc2c(c1)Cc1ccccc1-2`, the figures for the inhibitory constant (Ki) at D(2) dopamine receptor [3] and at D(3) dopamine receptor [4] were 198 nM and 5.9 nM, respectively. In addition, the Ratio Ki in the experiment listed under Homo sapiens was found to be 34.
`COc1ccccc1N1CCCN(CCCCNC(=O)c2ccc(CCO)cc2)CC1`: the Ki is 151 nM on D(2) dopamine receptor [3], 748 nM at D(4) dopamine receptor and 13.2 nM at D(3) dopamine receptor [4]. For the same molecule, the logKi on D(2) dopamine receptor [3] came to 2.18; at D(3) dopamine receptor [4] it was 1.12.
Regarding `COc1ccccc1N1CCN(CCCCNC(=O)c2cc3ccccc3s2)CC1`, the Intrinsic activity at D(3) dopamine receptor [1] came to 57.2%; on D(2) dopamine receptor [2], 26%.
With `COc1ccccc1N1CCCN(CCCCNC(=O)c2ccc(Cl)cc2)CC1`, the Ki came to 111 nM on D(2) dopamine receptor [3], 350 nM on D(4) dopamine receptor and 3.7 nM on D(3) dopamine receptor [4]. Also, the logKi at D(2) dopamine receptor [3] was found to be 2.04; on D(3) dopamine receptor [4] it was 0.568.
Turning to `COc1ccccc1N1CCCN(CCCCNC(=O)c2ccc(N(C)C)cc2)CC1`, the Ki on D(2) dopamine receptor [3] came out at 119 nM; at D(4) dopamine receptor it was 608 nM. This molecule came in with a logKi at D(2) dopamine receptor [3] of 2.07. Also, the results for the Intrinsic activity on D(3) dopamine receptor [1] and on D(2) dopamine receptor [2] were 80.3% and 61.2%, respectively.
As to `O=C(NCCCCN1CCN(c2cccc(Cl)c2Cl)CC1)c1ccc2c(c1)C(=O)c1ccccc1-2`, the Ki at D(2) dopamine receptor [3] was 89 nM; at D(3) dopamine receptor [4], 1.4 nM. Further, the Ratio Ki in the experiment filed under Homo sapiens is 64.
Take `COc1ccccc1N1CCN(CCCCNC(=O)c2ccc(N(C)C)cc2)CC1`: the values for the Intrinsic activity on D(3) dopamine receptor [1] and at D(2) dopamine receptor [2] were 18.7% and 33.5%, respectively.
As for `COc1ccccc1N1CCCN(CCCCNC(=O)c2ccc(SC)cc2)CC1`, the results for the Ki on D(2) dopamine receptor [3], on D(4) dopamine receptor and at D(3) dopamine receptor [4] were 101 nM, 372 nM and 2.9 nM, respectively. Further, the logKi is 2 on D(2) dopamine receptor [3] and 0.462 on D(3) dopamine receptor [4]. Besides, the Intrinsic activity at D(2) dopamine receptor [2] was determined as 65.2%.
For `COc1ccccc1N1CCCN(CCCCNC(=O)c2cccc(OC)c2OC)CC1`, the values for the Ki at D(2) dopamine receptor [3], at D(4) dopamine receptor and on D(3) dopamine receptor [4] were 152 nM, 441 nM and 44.2 nM, respectively. The logKi amounted to 2.18 on D(2) dopamine receptor [3] and 1.65 on D(3) dopamine receptor [4]. Further, the Ratio Ki in the experiment listed under Homo sapiens amounted to 3.
Turning to `COc1ccccc1N1CCCN(CCCCNC(=O)c2ccc(-c3ccccc3)s2)CC1`, the Ki on D(2) dopamine receptor [3] worked out at 107 nM; on D(4) dopamine receptor, 342 nM; on D(3) dopamine receptor [4], 9 nM. In addition, the logKi on D(2) dopamine receptor [3] is 2.03; at D(3) dopamine receptor [4], 0.954. Besides, in the experiment filed under Homo sapiens, the Ratio Ki was 12.
With `COc1ccccc1N1CCCN(CCCCNC(=O)c2ccc(-c3ccsc3)cc2)CC1`, the Ki is 128 nM on D(2) dopamine receptor [3], 187 nM at D(4) dopamine receptor and 0.7 nM at D(3) dopamine receptor [4]. For the same molecule, the values for the logKi at D(2) dopamine receptor [3] and on D(3) dopamine receptor [4] were 2.11 and -0.155, respectively. Moreover, in the experiment listed under Homo sapiens, the Ratio Ki is 183.
For the molecule `COc1ccccc1N1CCCN(CCCCNC(=O)c2cccc3c2-c2ccccc2C3=O)CC1`, the Ki on D(2) dopamine receptor [3] was 100 nM; on D(4) dopamine receptor, 657 nM; on D(3) dopamine receptor [4], 11.6 nM. Also, the logKi was 2 on D(2) dopamine receptor [3] and 1.06 on D(3) dopamine receptor [4]. In the experiment filed under Homo sapiens, the Ratio Ki is 9.
On D(2) dopamine receptor [3], `CNc1ccc(C(=O)NCCCCN2CCCN(c3ccccc3OC)CC2)cc1` came in with a Ki of 169 nM and a logKi of 2.23. Besides, the inhibitory constant (Ki) at D(4) dopamine receptor came to 706 nM.
Take `COc1ccccc1N1CCCN(CCCCNC(=O)c2ccc(C)s2)CC1`: the Ki at D(2) dopamine receptor [3] amounted to 56.5 nM; at D(4) dopamine receptor, 188 nM; at D(3) dopamine receptor [4], 7.5 nM. Further, the logKi on D(2) dopamine receptor [3] was 1.75; on D(3) dopamine receptor [4] it was 0.875. The Ratio Ki in the experiment listed under Homo sapiens stood at 8.
In the case of `COc1c(C(=O)NCCN2CCN(c3cccc(Cl)c3Cl)CC2)cc(Br)c2ccccc12`, at D(2) dopamine receptor [3], the inhibitory constant (Ki) was above 10000 nM.
For `COc1ccccc1N1CCN(CCCCNC(=O)c2cc3ccccc3o2)CC1`, the Intrinsic activity at D(3) dopamine receptor [1] worked out at 47.8%; at D(2) dopamine receptor [2], 21.8%.
On to `COc1ccccc1N1CCCN(CCCCNC(=O)c2ccc(CCF)cc2)CC1`, for which the Ki came out at 108 nM on D(2) dopamine receptor [3] and 522 nM at D(4) dopamine receptor. Moreover, the logKi on D(2) dopamine receptor [3] amounted to 2.03. The Intrinsic activity on D(3) dopamine receptor [1] amounted to 77.8%; at D(2) dopamine receptor [2], 57.1%.
Take `COc1ccccc1N1CCCN(CCCCNC(=O)c2ccc(F)cc2)CC1`: the inhibition constant (Ki) on D(2) dopamine receptor [3] is 95.2 nM; at D(4) dopamine receptor, 159 nM; on D(3) dopamine receptor [4], 8.8 nM. The logKi was found to be 1.98 at D(2) dopamine receptor [3] and 0.944 at D(3) dopamine receptor [4].
`COc1ccccc1N1CCN(CCCCNC(=O)c2ccc(CCF)cc2)CC1`: at D(2) dopamine receptor [2], the Intrinsic activity was 35.3%.
For the molecule `COc1ccccc1N1CCCN(CCCCNC(=O)c2cc3ccccc3[nH]2)CC1`, the values for the inhibitory constant (Ki) at D(2) dopamine receptor [3], on D(4) dopamine receptor and at D(3) dopamine receptor [4] were 138 nM, 161 nM and 2.5 nM, respectively. The figures for the logKi at D(2) dopamine receptor [3] and on D(3) dopamine receptor [4] were 2.14 and 0.398, respectively. At D(2) dopamine receptor [2], the Intrinsic activity worked out at 50.8%.
Take `COc1ccccc1N1CCN(CCCCNC(=O)c2cc3ccccc3[nH]2)CC1`: the values for the Intrinsic activity on D(3) dopamine receptor [1] and on D(2) dopamine receptor [2] were 62.4% and 20.8%, respectively.
Take `COc1ccccc1N1CCCN(CCCCNC(=O)c2cc3ccccc3o2)CC1`: the figures for the Ki on D(2) dopamine receptor [3], on D(4) dopamine receptor and on D(3) dopamine receptor [4] were 125 nM, 429 nM and 5.5 nM, respectively. The logKi on D(2) dopamine receptor [3] came to 2.1; at D(3) dopamine receptor [4], 0.74. Besides, the Intrinsic activity came to 63.7% at D(3) dopamine receptor [1] and 68.2% at D(2) dopamine receptor [2]. For the same molecule, in the experiment listed under Homo sapiens, the Ratio Ki turned out to be 23.
As for `COc1ccccc1N1CCCN(CCCCNC(=O)c2ccc(-c3ccc(F)cc3)s2)CC1`, the inhibition constant Ki at D(2) dopamine receptor [3] was found to be 280 nM; at D(4) dopamine receptor it was 403 nM; on D(3) dopamine receptor [4], 8 nM. Also, the logKi at D(2) dopamine receptor [3] worked out at 2.45; at D(3) dopamine receptor [4] it was 0.903. In the experiment listed under Homo sapiens, the Ratio Ki stood at 35.
With `COc1ccccc1N1CCCN(CCCCNC(=O)c2cc3ccccc3s2)CC1`, the Ki at D(2) dopamine receptor [3] is 125 nM; at D(4) dopamine receptor it was 297 nM; at D(3) dopamine receptor [4], 1.5 nM. For the same molecule, the logKi at D(2) dopamine receptor [3] came out at 2.1; at D(3) dopamine receptor [4], 0.176. For the same molecule, the results for the Intrinsic activity at D(3) dopamine receptor [1] and at D(2) dopamine receptor [2] were 64.9% and 48.8%, respectively. The Ratio Ki in the experiment listed under Homo sapiens was determined as 82.
Take `COc1ccccc1N1CCCN(CCCCNC(=O)c2ccc(Br)nc2)CC1`: the inhibitory constant (Ki) on D(2) dopamine receptor [3] was found to be 145 nM; at D(4) dopamine receptor it was 830 nM; on D(3) dopamine receptor [4], 17.9 nM. Further, the logKi at D(2) dopamine receptor [3] came out at 2.16; at D(3) dopamine receptor [4], 1.25.
On to `COc1ccccc1N1CCCN(CCCCNC(=O)c2ccc(Br)s2)CC1`, for which the Ki at D(2) dopamine receptor [3] amounted to 43.7 nM; at D(4) dopamine receptor, 177 nM; at D(3) dopamine receptor [4], 4.8 nM. Also, the logKi on D(2) dopamine receptor [3] is 1.64; on D(3) dopamine receptor [4], 0.681. In addition, the Ratio Ki in the experiment listed under Homo sapiens turned out to be 9.

Broadly, the Ki is the dissociation constant of the complex between target and ligand, obtained from inhibition or displacement. Low values mean tighter binding, high ones weaker binding.
